Test results reported in publication PMC9894536 (Biomaterials science, 2023).
Where a SMILES comes first, the peptide text is derived from it. The star is where a group is joined. X1 = C[C@H](Cn1cnc2c(N)ncnc21)OCP(=O)(O)OCCS*; Palmitoyl = CCCCCCCCCCCCCCCC(=O)*

Legend:
[1] = Nanobelt width by negatively stained transmission electron microscopy; format: physicochemical; conditions: TEM, 1 mM concentration, mean ± SD, n = 35
In short: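 Samples were pH 7.4 aqueous solutions (1 mM shown), negatively stained and imaged by TEM. Nanobelt widths were measured from the images and reported as mean ± SD over 35 measurements.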

[2] = Critical micellization concentration by Nile red encapsulation assay; format: physicochemical; conditions: fluorescence ratio 635 nm vs 660 nm, aqueous, n = 3
In short: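 Critical micellization concentration was read on a fluorometer as the concentration where the ratio of fluorescence at 635 nm (encapsulated Nile red) to 660 nm (free Nile red) shifted. Measurements were made in aqueous prodrug solutions, and data are mean ± SD of 3.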

[3] = Instantaneous gelation on injection into PBS; format: physicochemical; conditions: 10 mM solution assembled with 10 mM Nile red, injected into 10x PBS
[4] = format: physicochemical; conditions: addition of PBS (final 1x PBS) to 5 mM solution; 10 ul 10x PBS to 100 ul
In short: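 Aqueous prodrug solutions, brought to pH 7.4 after purification, were gelled by adding 10× PBS at a 10:1 solution-to-buffer ratio to reach 1× PBS. Gel formation and the critical gelation concentration were judged by a simple vial-inversion test across prodrug concentrations.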

[5] = In vitro gel release of TFV-PA from hydrogel depots; format: physicochemical
In short: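 Hydrogels were made from 5 and 10 mM prodrug solutions and aged at 37 °C under a fixed volume of PBS release medium. Supernatant was collected and replaced at set time points up to day 30 and analysed by analytical RP-HPLC. Release is given as nanomoles and as percent of conjugate in the original gel, mean ± SD, n = 3.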

[6] = Free TFV release / prodrug stability with or without dithiothreitol; format: physicochemical; conditions: 100 μM in 1x PBS, 10 mM DTT, 37 °C; for TFV released by 24 hours with DTT: RP-HPLC and ESI MS
HBV = assay: Anti-HBV efficacy, HBV DNA in supernatant of HepAD38 cells by qPCR; format: cell-based; conditions: Hepatitis B virus, HePAD38, 96 h, read-out: IC50, HBV production

For `CCCCCCCCCCCCCCCC(=O)N[C@H](C(=O)N[C@H](C(=O)N[C@H](C(=O)N[C@@H](CSSCCOP(=O)(O)CO[C@H](C)Cn1cnc2c(N)ncnc21)C(=O)N[C@@H](CCC(=O)O)C(=O)O)C(C)C)C(C)C)C(C)C` [TFV-PA3] (Palmitoyl-VVVC(X1)E-OH; C-terminus assumed), the nanobelt width [1] was 18.9 ± 3.0 nm, the “critical micellization concentration (CMC)” value [2] was 8 µM and the gelation upon injection [3] was “formed gels instantly upon injection”. For the same compound, the “gel formation of 5 mM solution” value [4] was “robust gel formation”, the “percent released on day 30, 5 mM hydrogels” value ([5]; 5 mM hydrogel, 37 °C, PBS release medium, RP-HPLC, day 30, mean ± SD, n = 3) was 16.3 ± 1.3% and the “prodrug released on day 30, 5 mM hydrogels” value ([5]; 5 mM hydrogel, 37 °C, PBS release medium, day 30, mean ± SD) was 36.7 ± 3.0 nmol. For the same compound, the “percent released on day 30, 10 mM hydrogels” value ([5]; 10 mM hydrogel, 37 °C, PBS release medium, RP-HPLC, day 30, mean ± SD, n = 3) was 6.1 ± 0.5%, the “average concentration of release supernatant from day 8 onwards, 10 mM gels” value ([5]; 10 mM hydrogel, 37 °C, PBS release medium, day 8 onwards) was 13.3 ± 4.2 µM and the “prodrug released on day 30, 10 mM hydrogels” value ([5]; 10 mM hydrogel, 37 °C, PBS release medium, day 30, mean ± SD) was 27.3 ± 2.2 nmol. The “initial prodrugs retained in hydrogel on day 30” value ([5]; hydrogels aged at 37 °C with PBS release medium, RP-HPLC, day 30) was “more than 80%”, the “TFV released after 4 hours with DTT” value ([6]; 4 hours, RP-HPLC, n = 3) was “more than 70%” and the “TFV released by 24 hours with DTT” value [6] was “all TFV released”.
`C[C@H](Cn1cnc2c(N)ncnc21)OCP(=O)(O)O` [TFV, tenofovir] gave an IC50 (HBV) of 1.1 µM.
In the case of `CCCCCCCCCCCCCCCC(=O)N[C@H](C(=O)N[C@H](C(=O)N[C@@H](CSSCCOP(=O)(O)CO[C@H](C)Cn1cnc2c(N)ncnc21)C(=O)N[C@@H](CCC(=O)O)C(=O)O)C(C)C)C(C)C` [TFV-PA2] (Palmitoyl-VVC(X1)E-OH; C-terminus assumed), the nanobelt width [1] is reported as 11.8 ± 1.3 nm, the “critical micellization concentration (CMC)” value [2] is reported as 51 µM and the gelation upon injection [3] is reported as “formed gels instantly upon injection”. The “gel formation of 5 mM solution” value [4] was “weak gel formation”, the “average concentration in the release supernatant, 5 mM gels” value ([5]; 5 mM hydrogel, 37 °C, PBS release medium, RP-HPLC) was 361 ± 91 µM and the “percent release on day 14, 5 mM gel” value ([5]; 5 mM hydrogel, 37 °C, PBS release medium, RP-HPLC, day 14, n = 3) was 56%. For the same compound, the “prodrug released on day 14, 5 mM gel” value ([5]; 5 mM hydrogel, 37 °C, PBS release medium, day 14, mean ± SD) was 126 ± 7 nmol, the “average concentration in the release supernatant, 10 mM gels” value ([5]; 10 mM hydrogel, 37 °C, PBS release medium, RP-HPLC) was 619 ± 268 µM and the “percent release on day 14, 10 mM gel” value ([5]; 10 mM hydrogel, 37 °C, PBS release medium, RP-HPLC, day 14, n = 3) was 48%. The “prodrug released on day 14, 10 mM gel” value ([5]; 10 mM hydrogel, 37 °C, PBS release medium, day 14, mean ± SD) was 217 ± 12 nmol, the “initial prodrugs released from hydrogel by day 14” value ([5]; hydrogels aged at 37 °C with PBS release medium, RP-HPLC, day 14) was “about 50%” and the “TFV released after 1 hour with DTT” value ([6]; 1 hour, RP-HPLC, n = 3) was “more than 90%”. The “TFV released by 24 hours with DTT” value [6] was “all TFV released”.
